Results: ChEMBL document CHEMBL1145155, “Synthesis and identification of [1,3,5]triazine-pyridine biheteroaryl as a novel series of potent cyclin-dependent kinase inhibitors” (J Med Chem, 2005)
Values belong to the molecule of their own block, whether it stands above or below them.

Columns and labels:
[1] = Inhibition of Protein kinase C gamma
[2] = molecular target: Fibroblast growth factor receptor 2 (Homo sapiens, UniProt P21802); assay: Inhibition of Fibroblast growth factor receptor 2
HeLa = assay: Inhibitory concentration of compound against growth of HeLa cells; settings: Homo sapiens
[3] = molecular target: Cyclin-dependent kinase 2/cyclin A (Homo sapiens, UniProt P24941); assay: Inhibitory concentration of compound against CDK2/cyclin A; format: protein-complex assay
[4] = molecular target: T1, Cyclin-dependent kinase 1 (Homo sapiens, UniProt P06493); assay: Inhibition of cyclin dependent kinase CDK1
Outline: (§1)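 Incubated 1 h at 30 °C on a streptavidin-coated plate, stopped by washing with PBS containing 100 mM EDTA, then scintillation counted. Conditions varied slightly by kinase. IC50 was derived by linear regression of % inhibition versus untreated controls.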

[5] = Inhibition of Glycogen synthase kinase-3 beta
Casein kinase II = Casein kinase II (Homo sapiens, UniProt P19784+P67870+P68400); assay: Inhibition of Casein kinase II; format: protein-complex assay
CDK6/cyclin D3 = CDK6/cyclin D3 (Homo sapiens, UniProt Q00534); assay: Inhibition of CDK6/cyclin D3; format: protein-complex assay
Outline: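 Run in an external kinase panel. Kinase phosphorylation of the appropriate peptide/protein substrate was measured with 100 μM ATP, under conditions linear with time. IC50 is the average of two separate determinations.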

[6] = molecular target: Cyclin-dependent kinase 4/cyclin D1 (Homo sapiens, UniProt P11802); assay: Inhibition of CDK4/cyclin D1; format: protein-complex assay; outline: as §1
[7] = molecular target: Cyclin-dependent kinase 7/ cyclin H (Homo sapiens, UniProt P50613); assay: Inhibition of CDK7/cyclin H; format: protein-complex assay
Outline: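 Run by Upstate Biotech as a contract panel: kinase phosphorylation of an appropriate peptide/protein substrate with 100 μM ATP, under conditions linear with time. IC50 is the average of two separate determinations.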

[8] = molecular target: RAC-beta serine/threonine-protein kinase (Homo sapiens, UniProt P31751); assay: Inhibition of PKB beta
[9] = Inhibitory concentration of compound against growth of MES SA cells (low p glycoprotein); settings: Homo sapiens
[10] = molecular target: Mitogen-activated protein kinase 1 (Homo sapiens, UniProt P28482); assay: Inhibition of ERK 2
[11] = Inhibition of [Ca(2+)]/Calmodulin dependent kinase
U-937 = assay: Inhibitory concentration of compound against growth of U-937 cells; settings: Homo sapiens
[12] = molecular target: Cyclin-dependent kinase 1/cyclin B (Homo sapiens, UniProt P06493); assay: Inhibition of Cyclin-dependent kinase 1-cyclin B; format: protein-complex assay
HCT-116 = assay: Inhibitory concentration of compound against growth of HCT116 cells; settings: Homo sapiens
[13] = Inhibitory concentration of compound against growth of MES SA/Dx 5 cells (high p glycoprotein); settings: Homo sapiens, MES-SA/Dx5
[14] = molecular target: Cyclin-dependent kinase 5/CDK5 activator 1 (Homo sapiens, UniProt Q00535)
A-375 = assay: Inhibitory concentration of compound against growth of A-375 cells; settings: Homo sapiens
[15] = molecular target: Vascular endothelial growth factor receptor 2 (Homo sapiens, UniProt P35968); assay: Inhibition of vascular endothelial growth factor receptor 2
[16] = molecular target: T1, Cyclin-dependent kinase 1; assay: Inhibition of cyclin dependent kinase (CDK1)
Outline: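 Radiometric FlashPlate assay: biotinylated peptide substrate at 0.025 μM with 33P-γ-ATP plus 10 μM ATP in 50 mM Tris-HCl pH 8, 10 mM MgCl2, 0.1 mM Na3VO4, 1 mM DTT. Incubated 1 h at 30 °C, stopped by PBS/100 mM EDTA wash, then scintillation counted. Inhibition is relative to untreated controls; IC50 from linear regression of percent inhibition. Conditions varied slightly per kinase.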

SMILES: OCCCNc1cc(-c2ncnc(Nc3cccc(Cl)c3)n2)ccn1
IC50 [1]: > 10000 nM | IC50 [2]: > 10000 nM | IC50 (HeLa): 33 nM | IC50 [3]: 7 nM | IC50 [4]: 21 nM | IC50 [5]: 20 nM | IC50 (Casein kinase II): > 10000 nM | IC50 (CDK6/cyclin D3): 356 nM | IC50 [6]: 308 nM | IC50 [7]: 126 nM | IC50 [8]: > 10000 nM | IC50 [9]: 228 nM | IC50 [10]: > 10000 nM | IC50 [11]: > 10000 nM | IC50 (U-937): 31 nM | IC50 [12]: 21 nM | IC50 (HCT-116): 23 nM | IC50 [13]: 235 nM | IC50 [14]: 3 nM | IC50 (A-375): 28 nM

SMILES: OCCCNc1cncc(-c2ncnc(Nc3ccc(N4CCOCC4)cc3)n2)c1
IC50 [15]: 5030 nM

SMILES: OCCCNc1cncc(-c2ncnc(Nc3ccc4c(c3)OCCO4)n2)c1
IC50 [16]: 344 nM | IC50 [15]: 4140 nM

SMILES: OCCCNc1cncc(-c2ncnc(Nc3cccc(Cl)c3)n2)c1
IC50 [16]: 60 nM | IC50 [15]: 2010 nM

More lines, now with the values ahead:

IC50 [15]: > 10000 nM
SMILES: OCCCNc1cncc(-c2ncnc(Nc3cccc(Cl)c3)n2)n1

IC50 [16]: 1110 nM | IC50 [15]: 1070 nM
SMILES: Nc1nc(Nc2cccc(Cl)c2)nc(-c2ccnc(NCCCO)c2)n1
